# From ChEMBL document CHEMBL4000162, “Arborinane Triterpenoids from Rubia philippinensis Inhibit Proliferation and Migration of Vascular Smooth Muscle Cells Induced by the Platelet-Derived Growth Factor” (J Nat Prod, 2016)
# The source made the active and inactive calls. The rule behind the calls is not given here.
# How the values were obtained:
# [1] = Cytotoxicity against rat VSMC assessed as decrease in cell viability at 30 uM after 48 hrs by MTT assay; assay type: cell-based
# How it was run: (§1)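 Rat aortic VSMCs seeded at 3.5 × 10^4 cells/mL in DMEM/10% FBS and grown to 70% confluence, then serum-free for 24 h. Exposed to compound for 48 h without PDGF (digitonin 100 μg/mL reference). Viability by MTT: 5 mg/mL for 4 h, DMSO, absorbance at 565 nm. Means ± SEM.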
# VSMC [2] = assay: (§2) Antimigratory activity against PDGF-BB-stimulated rat VSMC at 30 uM preincubated for 2 hrs followed by PDGF-BB addition measured after 48 hrs by scratch wound-healing assay; assay type: functional
# How it was run: (§3)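 Rat aortic VSMCs (enzymatic dispersion; DMEM, 10% FBS) grown in 12-well plates to >90% confluence, serum-starved 24 h, scratched with two lines and imaged at 0 h. Pretreated 2 h with compound (paclitaxel 1 μM as reference), then 25 ng/mL PDGF-BB for 48 h. Fixed in 100% MeOH, stained with 0.5% crystal violet, migration area quantified from images. Means ± SEM of triplicate experiments.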
# VSMC [3] = assay: Antiproliferative activity against PDGF-BB-stimulated rat VSMC at 30 uM preincubated for 24 hrs followed by PDGF-BB addition measured after 24 hrs by MTT assay; assay type: functional, cell-based
# How it was run: (§4)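 Rat aortic VSMCs seeded at 3.5 × 10^4 cells/mL and grown in DMEM/10% FBS at 37 °C to 70% confluence. Serum-starved 24 h, given compound for 24 h (paclitaxel 1 μM reference), then stimulated with 25 ng/mL PDGF-BB for 24 h. MTT 5 mg/mL in serum-free DMEM for 4 h, DMSO solubilisation, absorbance read at 565 nm. Means ± SEM of triplicates.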
# VSMC [4] = assay: Antimigratory activity against PDGF-BB-stimulated rat VSMC preincubated for 2 hrs followed by PDGF-BB addition measured after 48 hrs by photograph-based scratch wound-healing assay; assay type: functional, cell-based; how it was run: as §3
# [5] = as §2; assay type: functional; how it was run: as §3
# [6] = Antimigratory activity against PDGF-BB-stimulated rat VSMC at 10 uM preincubated for 2 hrs followed by PDGF-BB addition measured after 48 hrs by scratch wound-healing assay; assay type: functional; how it was run: as §3
# [7] = Cytotoxicity against rat VSMC assessed as decrease in cell viability at 10 to 30 uM after 48 hrs by MTT assay; assay type: cell-based; how it was run: as §1
# VSMC [8] = assay: Antimigratory activity against PDGF-BB-stimulated rat VSMC preincubated for 2 hrs followed by PDGF-BB addition measured after 48 hrs by scratch wound-healing assay; assay type: functional, cell-based; how it was run: as §3
# [9] = Antiproliferative activity against PDGF-BB-stimulated rat VSMC at 5 uM preincubated for 24 hrs followed by PDGF-BB addition measured after 24 hrs by MTT assay relative to control; assay type: functional; how it was run: as §4
# [10] = Cytotoxicity against rat VSMC assessed as decrease in cell viability at 5 uM after 48 hrs by MTT assay; assay type: cell-based; how it was run: as §1
# VSMC [11] = assay: Antiproliferative activity against PDGF-BB-stimulated rat VSMC at 10 to 30 uM preincubated for 24 hrs followed by PDGF-BB addition measured after 24 hrs by MTT assay; assay type: functional, cell-based; how it was run: as §4
# VSMC [12] = assay: Antimigratory activity against PDGF-BB-stimulated rat VSMC at 10 to 30 uM preincubated for 2 hrs followed by PDGF-BB addition measured after 48 hrs by scratch wound-healing assay; assay type: functional, cell-based; how it was run: as §3
SMILES,Activity [7],inhibition at 5 µM [9],Activity [10],inhibition (VSMC [11]),Activity (VSMC [12]),also measured
CC(=O)OC[C@@]12CC[C@@]3(C)[C@H]4C(=CC[C@]3(C)[C@H]1[C@H](O)C[C@H]2C(C)C)[C@@]1(C)CC[C@H](OC(C)=O)C(C)(C)[C@@H]1C[C@@H]4O,–,–,–,–,–,Activity [1]: Toxic; Activity (VSMC [2]): Active; inhibition (VSMC [3]): Active
CC(=O)O[C@H]1CC[C@]2(C)C3=CC[C@]4(C)[C@H]5[C@H](O)C[C@@H](C(C)C)[C@]5(CO)CC[C@@]4(C)[C@@H]3[C@@H](O)C[C@H]2C1(C)C,Non-Toxic,–,–,–,–,Activity (VSMC [4]): Dose-dependent effect; Activity [5]: 57.6%; Activity [6]: 38.5%; Activity (VSMC [8]): Dose-dependent effect
CC(=O)O[C@@H]1C[C@@H](C(C)C)[C@]2(C)CC[C@@]3(C)[C@H]4C(=CC[C@]3(C)[C@@H]12)[C@@]1(C)C=CC(=O)C(C)(C)[C@@H]1C[C@@H]4O,Toxic,41.1%,Non-Toxic,Active,–,–
CC(C)[C@@H]1C[C@@H]2OC[C@]13CC[C@@]1(C)[C@H]4C(=CC[C@]1(C)[C@@H]23)[C@@]1(C)CC[C@H](O)C(C)(C)[C@@H]1C[C@@H]4O,Toxic,62.6%,Non-Toxic,Active,Active,–
CC(=O)O[C@@H]1C[C@@H](C(C)C)[C@]2(C)CC[C@@]3(C)[C@H]4C(=CC[C@]3(C)[C@@H]12)[C@@]1(C)CC[C@H](O)C(C)(C)[C@@H]1C[C@@H]4O,Toxic,–,–,Active,Active,–
